Bioassay records (PubChem)
PRMT1 inh: PRMT1 methyltransferase inhibitors, primary screen, biochemical, fluorescence polarization. Protein arginine N-methyltransferase 1 (Homo sapiens), Q99873. inhibition, % at 2.79 µM. actives 1.3% (n = 370,000). AID 652257, 2013. recombinant PRMT1, activity-based probe fluorescence polarization;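 active = inhibition above about 21% made by adding two undisclosed values, limit read from the data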
Target sequence (Q99873 whole entry, looked up): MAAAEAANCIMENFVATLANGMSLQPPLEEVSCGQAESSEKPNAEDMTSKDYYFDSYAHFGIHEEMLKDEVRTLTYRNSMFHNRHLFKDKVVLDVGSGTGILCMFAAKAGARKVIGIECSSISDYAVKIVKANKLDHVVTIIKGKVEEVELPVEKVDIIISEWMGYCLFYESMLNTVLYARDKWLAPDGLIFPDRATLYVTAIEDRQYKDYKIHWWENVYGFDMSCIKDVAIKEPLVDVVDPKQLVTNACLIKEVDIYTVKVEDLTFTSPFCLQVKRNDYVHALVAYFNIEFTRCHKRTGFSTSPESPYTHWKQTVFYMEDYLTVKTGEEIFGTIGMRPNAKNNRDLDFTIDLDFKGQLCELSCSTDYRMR
MBD2 inh: inhibitors of MBD2 binding to methylated DNA, primary screen, biochemical, TR-FRET, DNA-binding domain, human; AID 686964, 2013; inhibition, % at 4.4 µM; MBD2 binding to methylated oligonucleotide; actives 0.31% (n = 370,000); in the data active = inhibition above about 13%
UHRF1 binding: UHRF1 methylated DNA binding inhibitors, primary screen, counter-screen for MBD2 inhibitor project, biochemical, TR-FRET, human UHRF1, single concentration | E3 ubiquitin-protein ligase UHRF1 (Homo sapiens), Q96T88 | UHRF1 binding to methylated oligo | inhibition, % at 4.4 µM | actives 0.75% (n = 370,000); in the data active = inhibition above about 21%;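 also: UHRF1 SRA domain binding a hemimethylated CpG hairpin DNA probe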
ABHD5-PLIN5 inh: ABHD5-PLIN5 interaction inhibitors, primary screen, cell lysate, split luciferase complementation, luminescence; Perilipin-5 (Homo sapiens) + 1-acylglycerol-3-phosphate O-acyltransferase ABHD5 (Homo …; Split G. princeps luciferase complementation, 4 h; inhibition, % at 4 µM; actives 0.78% (n = 360,000); AID 602281, 2012;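 active = inhibition above the mean inhibition across every tested compound plus 3 SD, cut at about 22% in these data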
RBBP9 inh: human RBBP9 inhibitors, primary screen, biochemical, fluorescence polarization, FP-Rh probe, HTS | recombinant RBBP9 | inhibition, % at 7.94 µM | actives 0.2% (n = 220,000) | AID 1515, 2009;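 active = inhibition above the campaign mean of all tested compounds plus 3 SD, cut at about 14% in these data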
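System: RBBP9 protein | Quantity: 2.5 µM RBBP9 dispensing solution, before mixing | Reagent: FP-Rh probe, 375 nM dispensing solution | Timing: Enzyme-compound preincubation 30 min, then probe labeling 45 min, 25 °C | Measured by: Fluorescence polarization | Read-out: % inhibition | Replication: One well per compound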
LEDGF integ inh: blockers of LEDGF/p75-dependent integrase strand transfer – biochemical, TR-FRET, high throughput, primary screen | HIV-1 integrase (with human LEDGF/p75) | TR-FRET IN-LEDGF/p75 DNA integration, Eu/Cy5 | inhibition, % at 3.7 µM | actives 0.64% (n = 370,000);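 active = inhibition above the screen-wide mean plus 3 SD, cut at about 13% in these data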;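 also: signal is the Cy5 over europium emission ratio at 671 and 618 nm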
Large screens that a line does not name were inactive. The list is not random: actives were taken first. Their share in the collection is about 3.1%.

O=S(=O)(O)c1cc(O)c2c(O)c(N=Nc3cc(Cl)ccc3O)c(S(=O)(=O)O)cc2c1	ABHD5-PLIN5 inh 24 (no result: PRMT1 inh, MBD2 inh, UHRF1 binding, RBBP9 inh, LEDGF integ inh)
COc1cccc(C2C3CN(C)CC=C3C(C#N)=C(N)C2(C#N)C#N)c1OC (configuration not stated)	none
O=C(Cn1cnc2sc3c(c2c1=O)CCCC3)NCC(=O)Nc1c(F)cccc1F	UHRF1 binding 22 (no result: RBBP9 inh)
O=C1CN(c2ccccc2)C(=S)N1C(=O)c1ccccc1	none (no result: RBBP9 inh)
CCOc1cc(NC(=O)c2ccco2)c(OCC)cc1NC(=O)c1ccco1	none (no result: RBBP9 inh)
NC(Cc1ccc(O)c([N+](=O)[O-])c1)C(=O)O (configuration not stated)	none
O=C1CN(C(=O)C2CCCCC2)C=CN1CCc1ccccc1Br	none (no result: ABHD5-PLIN5 inh, RBBP9 inh)
COc1ccc(/C([O-])=C(/C(=S)Nc2ccc(C)c(C)c2)n2c[n+](C)c3ccccc32)cc1OC	UHRF1 binding 26.4
CC1(C)CC(=O)C=C(Nc2ccccc2NC(=O)c2ccc(F)cc2F)C1	none (no result: ABHD5-PLIN5 inh, RBBP9 inh)
NC(=O)N[C@@H](Cc1c[nH]c2ccccc12)C(=O)OCC(=O)N1CCCCC1	UHRF1 binding 24
CS(=O)(=O)c1cccc(-c2nnc(NC(=O)c3ccc4ncsc4c3)o2)c1	none (no result: RBBP9 inh)
O=C(/C=C/c1ccc(Cl)cc1)N1CCN(CCN2C(=O)c3cccc4cccc(c34)C2=O)CC1	UHRF1 binding 31 (no result: RBBP9 inh)
CC1(C(=O)NS(=O)(=O)c2ccc(Br)cc2)CCN1C(=O)CCC1CCCC1 (configuration not stated)	none (no result: RBBP9 inh)
FC(F)(F)c1ccccc1Cc1c(C2CCCCC2)nc2c3ccccc3ccn12	UHRF1 binding 22 (no result: RBBP9 inh)
CCC(=O)N(Cc1ccco1)c1nc(C(=O)Nc2ccc(Cl)cc2)c(C)s1	PRMT1 inh 21
CN(C)c1ccc(C=c2c3cc(O)ccc3n3c2cc(-c2ccccc2)[n+]3C)cc1	UHRF1 binding 31.0 (no result: RBBP9 inh)
CCCCCn1c(=O)[nH]c2cc(C(=O)NCc3ccc4c(c3)OCO4)ccc2c1=O	UHRF1 binding 30
COc1ccc(S[C@]2(C(=O)N3CCOCC3)CC(=O)N(c3ccsc3)[C@@H]2c2ccc(OC)cc2)cc1	none (no result: ABHD5-PLIN5 inh, RBBP9 inh)
COC(=O)c1ccc2nc(-c3cccc(Br)c3)c(Cc3ccsc3)n2c1	UHRF1 binding 21.5 (no result: RBBP9 inh)
CCc1cc2c(nc1CC)CCCN2S(=O)(=O)c1ccc(C(F)(F)F)cc1	none (no result: ABHD5-PLIN5 inh, RBBP9 inh)
CN(CCOc1ccccc1)CC(=O)Nc1ccc(S(=O)(=O)N2CCCC2)cc1	UHRF1 binding 24.6
CCOc1ccc(NC2=CC(=O)C(=O)c3ccccc32)cc1	LEDGF integ inh 23 (no result: RBBP9 inh)
COC(=O)c1cc(S(=O)(=O)NCC2CCN(C(=O)C(=O)c3cccs3)CC2)cs1	none (no result: ABHD5-PLIN5 inh, RBBP9 inh)
COc1ccc(C(=S)N2CCNCC2)cc1	none
O=C(CN1C(=O)S/C(=C\c2ccccc2Cl)C1=O)NCCCn1ccnc1	PRMT1 inh 24 (no result: RBBP9 inh)
CC(C)c1[nH]nc2c1C(c1cccc(C(F)(F)F)c1)NC2=O (configuration not stated)	none (no result: ABHD5-PLIN5 inh, RBBP9 inh)
C=CCn1c(SCC(=O)C(C)(C)C)nnc1-c1ccc(Cl)cc1	none (no result: ABHD5-PLIN5 inh, RBBP9 inh)
CCc1ccc(O)c(N=Cc2ccccc2O)c1	UHRF1 binding 32
Cc1ccc(S(=O)(=O)NC(Cc2ccccc2)C(=O)NN)cc1 (configuration not stated)	none (no result: RBBP9 inh)
O=C(CC1(O)C(=O)Nc2ccc(Br)cc21)c1ccccc1 (configuration not stated)	none (no result: RBBP9 inh)
CCOC(=O)[C@]12CCCC3=C1N(CCC3)C(=O)[C@@H](CC(=O)N1CCN(C(=O)C3CC3)CC1)C2	none (no result: ABHD5-PLIN5 inh, RBBP9 inh)
O=C(Nc1cccc([N+](=O)[O-])c1)OCc1ccc2c(c1)OCO2	none (no result: ABHD5-PLIN5 inh, RBBP9 inh)
Cc1ccccc1N(C)C(=O)Cn1nnc(-c2ccccc2F)n1	none (no result: ABHD5-PLIN5 inh, RBBP9 inh)
COc1ccccc1C1=NNC(=Nc2cccc(S(=O)(=O)N(C)C)c2)SC1	PRMT1 inh 22
CCOC(=O)C1=CCC(c2ccc([N+](=O)[O-])cc2)N(S(=O)(=O)c2ccc(C)cc2)C1 (configuration not stated)	none (no result: ABHD5-PLIN5 inh, RBBP9 inh)
CC(=O)c1cnc(-c2ccccn2)s1	PRMT1 inh 22
